How the values were obtained:
Format in all cases: functional
Malme-3M [1] = experiment: Growth inhibition of human MALME-3M cells assessed tumor cell growth at 10^-5 M; design: scale not given: the % may be the effect or the level left
Outline: (§1)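 NCI 60-human-tumor-cell-line panel screen. Each compound was tested at a single concentration of 10^-5 M, and percent growth of tumor cells was recorded for each cell line. Growth inhibition was expressed from these percent-growth values.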

SF-295 [2] = experiment: Growth inhibition of human SF295 cells assessed tumor cell growth at 10^-5 M; design: scale not given: the % may be the effect or the level left; outline: as §1
[3] = Growth inhibition of human RPMI8266 cells
TK-10 = experiment: Growth inhibition of human TK10 cells
PC-3 [4] = experiment: Growth inhibition of human PC3 cells assessed tumor cell growth at 10^-5 M; design: scale not given: the % may be the effect or the level left; outline: as §1
SN12C [5] = experiment: Growth inhibition of human SN12C cells
OVCAR-3 = experiment: Growth inhibition of human OVCAR3 cells assessed tumor cell growth at 10^-5 M; design: scale not given: the % may be the effect or the level left; outline: as §1
Malme-3M [6] = experiment: Growth inhibition of human MALME-3M cells
U-251 [7] = experiment: Growth inhibition of human U251 cells
SK-OV-3 = experiment: Growth inhibition of human SKOV3 cells assessed tumor cell growth at 10^-5 M; design: scale not given: the % may be the effect or the level left; outline: as §1
PC-3 [8] = experiment: Growth inhibition of human PC3 cells
HCT-116 [9] = experiment: Growth inhibition of human HCT116 cells assessed tumor cell growth at 10^-5 M; design: scale not given: the % may be the effect or the level left; outline: as §1
KM12 [10] = experiment: Growth inhibition of human KM12 cells
SR = experiment: Growth inhibition of human SR cells assessed tumor cell growth at 10^-5 M; design: scale not given: the % may be the effect or the level left
Outline: (§2)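 Single-dose screen at 10^-5 M across the 60 human tumor cell line panel, run to NCI standards. The value is the percent growth of each cell line in the presence of compound. Compounds active at this dose moved on to five-concentration testing (10^-4 to 10^-8 M).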

SN12C [11] = experiment: Growth inhibition of human SN12C cells assessed tumor cell growth at 10^-5 M; design: scale not given: the % may be the effect or the level left; outline: as §1
SF-295 [12] = experiment: Growth inhibition of human SF295 cells
UO-31 [13] = experiment: Growth inhibition of human UO31 cells
MDA-MB-468 [14] = experiment: Growth inhibition of human MDA-MB-468 cells
NCI-H460 [15] = experiment: Growth inhibition of human NCI-H460 cells
HCT-116 [16] = experiment: Growth inhibition of human HCT116 cells
NCI-H460 [17] = experiment: Growth inhibition of human NCI-H460 cells assessed tumor cell growth at 10^-5 M; design: scale not given: the % may be the effect or the level left; outline: as §1
UACC-257 = experiment: Growth inhibition of human UACC257 cells assessed tumor cell growth at 10^-5 M; design: scale not given: the % may be the effect or the level left; outline: as §2
LOX IMVI = experiment: Growth inhibition of human LOXIMVI cells
T47D = experiment: Growth inhibition of human T47D cells assessed tumor cell growth at 10^-5 M; design: scale not given: the % may be the effect or the level left; outline: as §2
SK-MEL-5 = experiment: Growth inhibition of human SK-MEL-5 cells assessed tumor cell growth at 10^-5 M; design: scale not given: the % may be the effect or the level left; outline: as §1
OVCAR-8 = experiment: Growth inhibition of human OVCAR8 cells
KM12 [18] = experiment: Growth inhibition of human KM12 cells assessed tumor cell growth at 10^-5 M; design: scale not given: the % may be the effect or the level left; outline: as §1
HOP-92 = experiment: Growth inhibition of human HOP92 cells assessed tumor cell growth at 10^-5 M; design: scale not given: the % may be the effect or the level left; outline: as §1
EKVX [19] = experiment: Growth inhibition of human EKVX cells assessed tumor cell growth at 10^-5 M; design: scale not given: the % may be the effect or the level left; outline: as §1
K562 = experiment: Growth inhibition of human K562 cells
U-251 [20] = experiment: Growth inhibition of human U251 cells assessed tumor cell growth at 10^-5 M; design: scale not given: the % may be the effect or the level left; outline: as §2
ACHN = experiment: Growth inhibition of human ACHN cells assessed tumor cell growth at 10^-5 M; design: scale not given: the % may be the effect or the level left; outline: as §1
RXF 393 = experiment: Growth inhibition of human RXF393 cells assessed tumor cell growth at 10^-5 M; design: scale not given: the % may be the effect or the level left; outline: as §1
HCT-15 = experiment: Growth inhibition of human HCT15 cells assessed tumor cell growth at 10^-5 M; design: scale not given: the % may be the effect or the level left; outline: as §1
MOLT-4 = experiment: Growth inhibition of human MOLT4 cells assessed tumor cell growth at 10^-5 M; design: scale not given: the % may be the effect or the level left; outline: as §1
HL-60(TB) = experiment: Growth inhibition of human HL-60(TB) cells
A498 = experiment: Growth inhibition of human A498 cells
SNB-19 = experiment: Growth inhibition of human SNB19 cells
CAKI-1 [21] = experiment: Growth inhibition of human Caki1 cells
HOP-62 = experiment: Growth inhibition of human HOP62 cells assessed tumor cell growth at 10^-5 M; design: scale not given: the % may be the effect or the level left; outline: as §1
A549 = experiment: Growth inhibition of human A549 cells assessed tumor cell growth at 10^-5 M; design: scale not given: the % may be the effect or the level left; outline: as §1
SW-620 = experiment: Growth inhibition of human SW620 cells
COLO 205 = experiment: Growth inhibition of human COLO205 cells
UO-31 [22] = experiment: Growth inhibition of human UO31 cells assessed tumor cell growth at 10^-5 M; design: scale not given: the % may be the effect or the level left; outline: as §2
NCI/ADR-RES = experiment: Growth inhibition of human NCI/ADR-RES cells
DU-145 [23] = experiment: Growth inhibition of human DU145 cells assessed tumor cell growth at 10^-5 M; design: scale not given: the % may be the effect or the level left; outline: as §1
MDA-MB-435 = experiment: Growth inhibition of human MDA-MB-435 cells
CAKI-1 [24] = experiment: Growth inhibition of human Caki1 cells assessed tumor cell growth at 10^-5 M; design: scale not given: the % may be the effect or the level left; outline: as §1
MDA-MB-468 [25] = experiment: Growth inhibition of human MDA-MB-468 cells assessed tumor cell growth at 10^-5 M; design: scale not given: the % may be the effect or the level left; outline: as §1
DU-145 [26] = experiment: Growth inhibition of human DU145 cells
M14 = experiment: Growth inhibition of human M14 cells
MCF7 = experiment: Growth inhibition of human MCF7 cells assessed tumor cell growth at 10^-5 M; design: scale not given: the % may be the effect or the level left; outline: as §1
MDA-MB-231 = experiment: Growth inhibition of human MDA-MB-231 cells
EKVX [27] = experiment: Growth inhibition of human EKVX cells
[28] = read-out: LC50 (the source's name)

Molecule CC1=NN(c2cccc(Cl)c2)C(=O)/C1=C\c1c(O)ccc2ccccc12 has an Activity (Malme-3M [1]) of 58.97%, an Activity (SF-295 [2]) of 25.62% and a GI50 [3] of over 100 µM. The CC50 [3, 28] was over 100 µM, the GI50 (TK-10) was 34.6 µM and the CC50 (TK-10; [28]) was over 100 µM. The Activity (PC-3 [4]) was 33.03%, the GI50 (SN12C [5]) was over 100 µM and the CC50 (SN12C [5]; [28]) was over 100 µM. For the same molecule, the Activity (OVCAR-3) was 63.18%, the GI50 (Malme-3M [6]) was 29.5 µM and the CC50 (Malme-3M [6]; [28]) was over 100 µM. The GI50 (U-251 [7]) was 40.7 µM, the CC50 (U-251 [7]; [28]) was over 100 µM and the Activity (SK-OV-3) was 28.27%. It also gave a GI50 (PC-3 [8]) of over 100 µM, a CC50 (PC-3 [8]; [28]) of over 100 µM and an Activity (HCT-116 [9]) of 8.69%. The GI50 (KM12 [10]) was over 100 µM, the CC50 (KM12 [10]; [28]) was over 100 µM and the Activity (SR) was 29.7%. The Activity (SN12C [11]) was 23.59%, the GI50 (SF-295 [12]) was 22.9 µM and the CC50 (SF-295 [12]; [28]) was over 100 µM. For the same molecule, the GI50 (UO-31 [13]) was over 100 µM, the CC50 (UO-31 [13]; [28]) was over 100 µM and the GI50 (MDA-MB-468 [14]) was 17.7 µM. It also gave a CC50 (MDA-MB-468 [14]; [28]) of over 100 µM, a GI50 (NCI-H460 [15]) of over 100 µM and a CC50 (NCI-H460 [15]; [28]) of over 100 µM. The GI50 (HCT-116 [16]) was over 100 µM, the CC50 (HCT-116 [16]; [28]) was over 100 µM and the Activity (NCI-H460 [17]) was 79.03%. For the same molecule, the Activity (UACC-257) was 79.99%, the GI50 (LOX IMVI) was over 100 µM and the CC50 (LOX IMVI; [28]) was over 100 µM. The Activity (T47D) was 2.21%, the Activity (SK-MEL-5) was -82.5% and the GI50 (OVCAR-8) was over 100 µM. For the same molecule, the CC50 (OVCAR-8; [28]) was over 100 µM, the Activity (KM12 [18]) was 21.17% and the Activity (HOP-92) was -2.07%. For the same molecule, the Activity (EKVX [19]) was 51.27%, the GI50 (K562) was 44.6 µM and the CC50 (K562; [28]) was over 100 µM. The Activity (U-251 [20]) was -10.7%, the Activity (ACHN) was -36.07% and the Activity (RXF 393) was -76.85%. It also gave an Activity (HCT-15) of 49.94%, an Activity (MOLT-4) of 44.19% and a GI50 (HL-60(TB)) of over 100 µM. It also gave a CC50 (HL-60(TB); [28]) of over 100 µM, a GI50 (A498) of over 100 µM and a CC50 (A498; [28]) of over 100 µM. The GI50 (SNB-19) was 45.7 µM, the CC50 (SNB-19; [28]) was over 100 µM and the GI50 (CAKI-1 [21]) was over 100 µM. For the same molecule, the CC50 (CAKI-1 [21]; [28]) was over 100 µM, the Activity (HOP-62) was -64.07% and the Activity (A549) was 60.45%. The GI50 (SW-620) was over 100 µM, the CC50 (SW-620; [28]) was over 100 µM and the GI50 (COLO 205) was over 100 µM. The LC50 (COLO 205) was over 100 µM, the Activity (UO-31 [22]) was 66.56% and the GI50 (NCI/ADR-RES) was over 100 µM. It also gave a CC50 (NCI/ADR-RES; [28]) of over 100 µM, an Activity (DU-145 [23]) of 35.43% and a GI50 (MDA-MB-435) of over 100 µM. It also gave a CC50 (MDA-MB-435; [28]) of over 100 µM, an Activity (CAKI-1 [24]) of 34.96% and an Activity (MDA-MB-468 [25]) of 34.53%. The GI50 (DU-145 [26]) was 70.7 µM, the CC50 (DU-145 [26]; [28]) was over 100 µM and the GI50 (M14) was over 100 µM. It also gave a CC50 (M14; [28]) of over 100 µM, an Activity (MCF7) of 3.07% and a GI50 (MDA-MB-231) of 36.3 µM. The CC50 (MDA-MB-231; [28]) was over 100 µM, the GI50 (EKVX [27]) was over 100 µM and the CC50 (EKVX [27]; [28]) was over 100 µM.

— ChEMBL document CHEMBL1811814, “Synthesis and evaluation of indole, pyrazole, chromone and pyrimidine based conjugates for tumor growth inhibitory activities--development of highly efficacious cytotoxic agents” (Eur J Med Chem, 2010)
